Active and inactive are the calls of the source. No cut-off for these calls is given here.
Tests used:
[1] = Induction of apoptosis in human WM1361 cells assessed as late apoptotic cells at 40 uM after 24 hrs by Annexin V-FITC/propidium iodide based flow cytometric analysis (reference value: 2.96 %); format: functional
[2] = Induction of apoptosis in human WM1361 cells assessed as necrotic cells at 40 uM after 24 hrs by Annexin V-FITC/propidium iodide based flow cytometric analysis (reference value: 0.860 %); format: functional
[3] = Cell cycle arrest in human WM266.4 cells assessed as accumulation at G0/G1 phase at 4 uM after 24 hrs by propidium iodide staining based FACS analysis (reference value: 56.58 to 64.70%); format: functional; conditions: WM 266-4
Method in brief: (§1)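 WM266-4 (BRAF V600E melanoma) cells exposed to 0, 2, 4 or 8 µM for 24 h. Cell-cycle distribution by flow cytometry, with G1, S and G2/M fractions gated. Three independent experiments.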

WM 266-4 [4] = test: Induction of apoptosis in human WM266.4 cells assessed as necrotic cells at 2 uM after 24 hrs by Annexin V-FITC/propidium iodide based flow cytometric analysis (reference value: 0.435 %); format: functional
Method in brief: (§2)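 Apoptosis in WM266-4 (BRAF V600E) cells after 24 h at 0, 2, 4 or 8 µM, by Annexin V-FITC/PI dual staining and flow cytometry. Percentages of apoptotic cells were calculated. Three independent experiments.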

WM 266-4 [5] = test: Induction of apoptosis in human WM266.4 cells assessed as DNA fragmentation up to 8 uM after 24 hrs by agarose gel electrophoresis; format: functional, cell-based
Method in brief: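 DNA ladder assay: WM266-4 cells cultured at 37 °C for 24 h with 0, 2, 4 or 8 µM. DNA isolated and run on 2.0% agarose gel beside 2000 bp and 15000 bp markers. Untreated cells served as control.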

[6] = Induction of apoptosis in human WM1361 cells assessed as early apoptotic cells at 20 uM after 24 hrs by Annexin V-FITC/propidium iodide based flow cytometric analysis (reference value: 1.02 %); format: functional
WM 266-4 [7] = test: Induction of apoptosis in human WM266.4 cells assessed as necrotic cells at 8 uM after 24 hrs by Annexin V-FITC/propidium iodide based flow cytometric analysis (reference value: 0.435 %); format: functional; method in brief: as §2
WM 266-4 [8] = test: Induction of apoptosis in human WM266.4 cells assessed as late apoptotic cells at 4 uM after 24 hrs by Annexin V-FITC/propidium iodide based flow cytometric analysis (reference value: 5.04 %); format: functional; method in brief: as §2
WM 266-4 [9] = test: Induction of apoptosis in human WM266.4 cells assessed as late apoptotic cells at 2 uM after 24 hrs by Annexin V-FITC/propidium iodide based flow cytometric analysis (reference value: 5.04 %); format: functional; method in brief: as §2
[10] = Cell cycle arrest in human WM266.4 cells assessed as accumulation at G2/M phase at 8 uM after 12 hrs by propidium iodide staining based FACS analysis (reference value: 5.79 %); conditions: WM 266-4
[11] = Cell cycle arrest in human WM266.4 cells assessed as accumulation at S phase at 2 uM after 24 hrs by propidium iodide staining based FACS analysis (reference value: 29.03 %); format: functional; conditions: WM 266-4; method in brief: as §1
[12] = Cell cycle arrest in human WM266.4 cells assessed as accumulation at S phase at 8 uM after 24 hrs by propidium iodide staining based FACS analysis (reference value: 29.03 %); format: functional; conditions: WM 266-4; method in brief: as §1
[13] = Cell cycle arrest in human WM266.4 cells assessed as accumulation at G2/M phase at 4 uM after 24 hrs by propidium iodide staining based FACS analysis (reference value: 5.79 to 14.39%); format: functional; conditions: WM 266-4; method in brief: as §1
WM 266-4 [14] = test: Induction of apoptosis in human WM266.4 cells assessed as late apoptotic cells at 8 uM after 24 hrs by Annexin V-FITC/propidium iodide based flow cytometric analysis (reference value: 5.04 %); format: functional; method in brief: as §2
[15] = Induction of apoptosis in human WM1361 cells assessed as late apoptotic cells at 20 uM after 24 hrs by Annexin V-FITC/propidium iodide based flow cytometric analysis (reference value: 2.96 %); format: functional
WM 266-4 [16] = test: Induction of apoptosis in human WM266.4 cells assessed as viable cells at 8 uM after 24 hrs by Annexin V-FITC/propidium iodide based flow cytometric analysis (reference value: 92.9 %); format: functional; conditions: WM 266-4, 24 h, read-out: Activity; method in brief: as §2
[17] = Cell cycle arrest in human WM266.4 cells assessed as accumulation at S phase at 8 uM after 12 hrs by propidium iodide staining based FACS analysis (reference value: 29.51 %); conditions: WM 266-4
[18] = Antiproliferative activity against human A375 cells assessed as cell growth inhibition after 24 hrs by MTT assay; format: functional, cell-based; conditions: A-375, 24 h
[19] = Induction of apoptosis in human WM1361 cells assessed as necrotic cells at 20 uM after 24 hrs by Annexin V-FITC/propidium iodide based flow cytometric analysis (reference value: 0.860 %); format: functional
WM 266-4 [20] = test: Induction of apoptosis in human WM266.4 cells assessed as early apoptotic cells at 2 uM after 24 hrs by Annexin V-FITC/propidium iodide based flow cytometric analysis (reference value: 1.60 %); format: functional; method in brief: as §2
[21] = Induction of apoptosis in human WM1361 cells assessed as early apoptotic cells at 60 uM after 24 hrs by Annexin V-FITC/propidium iodide based flow cytometric analysis (reference value: 1.02 %); format: functional
[22] = Antiproliferative activity against human WM266.4 cells harboring BRAF V600E mutant assessed as cell growth inhibition after 24 hrs by MTT assay; format: functional, cell-based; conditions: WM 266-4, 24 h
[23] = Cell cycle arrest in human WM266.4 cells assessed as accumulation at S phase at 8 uM after 36 hrs by propidium iodide staining based FACS analysis (reference value: 29.51 %); conditions: WM 266-4
[24] = Induction of apoptosis in human WM1361 cells assessed as necrotic cells at 60 uM after 24 hrs by Annexin V-FITC/propidium iodide based flow cytometric analysis (reference value: 0.860 %); format: functional
WM 266-4 [25] = test: Induction of apoptosis in human WM266.4 cells assessed as necrotic cells at 4 uM after 24 hrs by Annexin V-FITC/propidium iodide based flow cytometric analysis (reference value: 0.435 %); format: functional; method in brief: as §2
WM 266-4 [26] = test: Induction of apoptosis in human WM266.4 cells assessed as early apoptotic cells at 8 uM after 24 hrs by Annexin V-FITC/propidium iodide based flow cytometric analysis (reference value: 1.60 %); format: functional; method in brief: as §2
WM 266-4 [27] = test: Induction of apoptosis in human WM266.4 cells assessed as viable cells at 2 uM after 24 hrs by Annexin V-FITC/propidium iodide based flow cytometric analysis (reference value: 92.9 %); format: functional; conditions: WM 266-4, 24 h, read-out: Activity; method in brief: as §2
[28] = Induction of apoptosis in human WM1361 cells assessed as viable cells at 20 uM after 24 hrs by Annexin V-FITC/propidium iodide based flow cytometric analysis (reference value: 95.2 %); format: functional; conditions: WM1361, 24 h, read-out: Activity
[29] = Induction of apoptosis in human WM1361 cells assessed as viable cells at 60 uM after 24 hrs by Annexin V-FITC/propidium iodide based flow cytometric analysis (reference value: 95.2 %); format: functional; conditions: WM1361, 24 h, read-out: Activity

## O=c1oc2ccccc2c(N2CCN(C(c3ccccc3)c3ccccc3)CC2)c1CO
[1]
  Activity: 5.11%
[2]
  Activity: 1.15%
[3]
  Activity: 76.4%
WM 266-4 [4]
  Activity: 5.06%
WM 266-4 [5]
  Activity: Active
[6]
  Activity: 1.16%
WM 266-4 [7]
  Activity: 3.07%
WM 266-4 [8]
  Activity: 21.2%
WM 266-4 [9]
  Activity: 14.5%
[10]
  Activity: 12.2%
[11]
  Activity: 21.6%
[12]
  Activity: 6.48%
[13]
  Activity: 7.56%
WM 266-4 [14]
  Activity: 32.7%
[15]
  Activity: 3.36%
WM 266-4 [16]
  viability at 8 µM: 37.1%
[17]
  Activity: 21.6%
[18]
  IC50: 2240 nM
[19]
  Activity: 1.36%
WM 266-4 [20]
  Activity: 13.4%
[21]
  Activity: 1.61%
[22]
  IC50: 1350 nM
[23]
  Activity: 8.26%
[24]
  Activity: 1.31%
WM 266-4 [25]
  Activity: 1.88%
WM 266-4 [26]
  Activity: 27.1%
WM 266-4 [27]
  viability at 2 µM: 67%
[28]
  viability at 20 µM: 94.1%
[29]
  viability at 60 µM: 91.8%
